Active and inactive are the calls of the source. No cut-off for these calls is given here.
Key:
[1] = Inhibition of CXCL8-induced cell migration in human PMN cells at 0.01 uM by chemotaxis assay; format: functional
Procedure, shortened: (§1)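 Human PMNs from normal-donor buffy coats (dextran sedimentation, hypotonic lysis; 95% purity, >95% viability). Cells at 1.5-3 × 10⁶/mL preincubated 15 min at 37 °C with vehicle or compound, then seeded in triplicate in the upper well of a 48-well micro-chemotaxis chamber. Lower well held CXCL8 1 nM or CXCL1 10 nM. Chamber ran 45 min at 37 °C in 5% CO₂; filters were fixed and stained, and five 100× fields per well were counted.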

[2] = Inhibition of CXCL1-induced cell migration in human PMN cells at 0.01 uM by chemotaxis assay; format: functional; procedure, shortened: as §1
[3] = system: L1.2; test: Inhibition of CXCL8-induced cell migration in L1.2 cells expressing wild type CXCR1 at 0.1 uM by chemotaxis assay; format: functional; details: Mus musculus
Procedure, shortened: (§2)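 Mouse L1.2 lymphoma cells were transiently electroporated with wild-type or Ile43Val human CXCR1, with expression checked by flow cytometry at 48 h. Cells were kept overnight in 5 mM sodium butyrate, resuspended at 10⁷/mL, and pretreated 30 min at 37 °C with compound (1-1000 nM). Migration to 10 nM CXCL8, with compound in both chambers, ran 4 h at 37 °C through 5 µm Transwells. Cells were counted in a Bürker chamber and expressed as % of migration without compound, from ≥3 independent experiments.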

[4] = system: L1.2; test: Inhibition of CXCL8-induced cell migration in L1.2 cells expressing Ile43Val CXCR1 mutant by chemotaxis assay; format: functional, cell-based; details: Mus musculus; procedure, shortened: as §2
[5] = system: L1.2; test: Inhibition of CXCL8-induced cell migration in L1.2 cells expressing wild type CXCR1 at up to 1000 nM by chemotaxis assay; format: functional, cell-based; details: Mus musculus; procedure, shortened: as §2
[6] = system: L1.2; test: Inhibition of CXCL8-induced cell migration in L1.2 cells expressing CXCR1 by chemotaxis assay; format: functional, cell-based; details: Mus musculus; procedure, shortened: as §2
[7] = Inhibition of CXCL8-induced cell migration in human PMN cells 0.1 uM chemotaxis assay; format: functional; procedure, shortened: as §1

SMILES	inhibition at 0.01 µM [1] [%]	inhibition at 0.01 µM [2] [%]	also measured
CC(C(=O)O)c1ccc(OS(C)(=O)=O)cc1 (stereo not given)	5	–	–
CC(C(=O)O)c1ccc(N2CCCC2=O)cc1 (stereo not given)	10	–	–
CC(=O)c1cccc([C@@H](C)C(=O)O)c1	5	–	–
CC(C(=O)O)c1ccc(NS(C)(=O)=O)cc1 (stereo not given)	-8	–	–
CC(C(=O)O)c1cccc(C(=O)c2ncco2)c1 (stereo not given)	26	–	–
C[C@@H](C(=O)Nc1ccccn1)c1ccc(OS(=O)(=O)C(F)(F)F)cc1	48	50	–
CC(C(=O)O)c1ccc(NS(=O)(=O)c2ccccc2Cl)cc1 (stereo not given)	-2	66	–
CC(C(=O)O)c1ccc(OS(=O)(=O)C(C)C)cc1 (stereo not given)	49	46	–
CC(C(=O)O)c1cccc(Oc2ccccc2)c1 (stereo not given) [FENOPROFEN]	-17	–	–
CONC(=O)[C@H](C)c1ccc(OS(=O)(=O)C(F)(F)F)cc1	60	40	–
C[C@@H](C(=O)Nc1cccnc1)c1ccc(OS(=O)(=O)C(F)(F)F)cc1	5	–	–
CC(C)=Cc1ccc(C(C)C(=O)O)cc1 (stereo not given)	14	–	–
CC(C)Cc1ccc([C@@H](C)C(=O)NS(C)(=O)=O)cc1 [REPARIXIN]	–	–	inhibition at 0.1 µM [3]: 80%; IC50 [4]: 80 nM; Activity [5]: Active; IC50 [6]: 5.6 nM
CC(C(=O)O)c1ccc(OS(=O)(=O)C(F)(F)F)cc1 (stereo not given)	57	57	–
CC(C(=O)O)c1ccc(NS(=O)(=O)c2ccccc2)cc1 (stereo not given)	45	14	–
C=C(c1ccccc1)c1cccc(C(C)C(=O)O)c1 (stereo not given)	47	2	–
C[C@@H](C(=O)N(C)O)c1ccc(OS(=O)(=O)C(F)(F)F)cc1	48	47	–
CC(C(=O)O)c1ccc(-c2ccccc2)cc1 (stereo not given)	0	–	–
CCC(=O)c1cccc(C(C)C(=O)O)c1 (stereo not given)	1	–	–
CC(C(=O)O)c1cccc(Cc2ccccc2)c1 (stereo not given)	10	–	–

SMILES	inhibition at 0.01 µM [1] [%]	inhibition at 0.01 µM [2] [%]	also measured
C[C@@H](C(=O)NS(=O)(=O)c1cccnc1)c1ccc(OS(=O)(=O)C(F)(F)F)cc1	11	–	–
CC(C(=O)O)c1ccc(NC(=O)c2ccccc2)cc1 (stereo not given)	8	–	–
C[C@@H](C(=O)NS(=O)(=O)c1ccccc1)c1ccc(OS(=O)(=O)C(F)(F)F)cc1	43	8	–
CC(C(=O)O)c1ccc(CC2CC2)cc1 (stereo not given)	24	30	–
C[C@@H](C(=O)NC1CC1)c1ccc(OS(=O)(=O)C(F)(F)F)cc1	-11	–	–
CC(C(=O)O)c1ccc(CC2CCCC2)cc1 (stereo not given)	10	40	–
C[C@@H](C(=O)Nc1ccncc1)c1ccc(OS(=O)(=O)C(F)(F)F)cc1	11	–	–
CCC(O)c1cccc(C(C)C(=O)O)c1 (stereo not given)	57	40	–
CCC(=O)Oc1ccc(C(C)C(=O)O)cc1 (stereo not given)	-6	–	–
CCCCc1cccc(C(C)C(=O)O)c1 (stereo not given)	3	–	–
CC(C(=O)O)c1cccc(C(=O)C2CCCCC2)c1 (stereo not given)	5	4	–
CCC(CC)c1cccc(C(C)C(=O)O)c1 (stereo not given)	58	67	–
C[C@@H](C(=O)NCC1CC1)c1ccc(OS(=O)(=O)C(F)(F)F)cc1	12	–	–
CNC(=O)[C@H](C)c1ccc(OS(=O)(=O)C(F)(F)F)cc1	22	–	–
CC(C)ONC(=O)[C@H](C)c1ccc(OS(=O)(=O)C(F)(F)F)cc1	50	40	–
CCC(C)c1cccc(C(C)C(=O)O)c1 (stereo not given)	–	–	Inhibition [7]: 50%
Cc1ccc(S(=O)(=O)Nc2ccc(C(C)C(=O)O)cc2)cc1 (stereo not given)	69	0	–
CC(C(=O)O)c1ccc(CC2CCCCC2)cc1 (stereo not given)	2	39	–
CC(C)Cc1cccc(C(C)C(=O)O)c1 (stereo not given)	-10	–	–
CC(C(=O)O)c1ccc(NS(=O)(=O)C(F)(F)F)cc1 (stereo not given)	10	–	–
